From PMC4819696 (Febs Letters, 2016)
“Also recorded” adds a separate entry of the source. *: point of attachment. Biotin = O=C1N[C@H]2[C@H](CS[C@H]2CCCCC(=O)*)N1

What was measured:
[1] = target: T1, full‐length syntenin (Homo sapiens, UniProt O00560); assay: Surface plasmon resonance; assay type: binding; details: used as reference channel; 10 mM HEPES, 150 mM NaCl, 0.005% Tween20, pH 7.4
T1 sequence (O00560 1-298): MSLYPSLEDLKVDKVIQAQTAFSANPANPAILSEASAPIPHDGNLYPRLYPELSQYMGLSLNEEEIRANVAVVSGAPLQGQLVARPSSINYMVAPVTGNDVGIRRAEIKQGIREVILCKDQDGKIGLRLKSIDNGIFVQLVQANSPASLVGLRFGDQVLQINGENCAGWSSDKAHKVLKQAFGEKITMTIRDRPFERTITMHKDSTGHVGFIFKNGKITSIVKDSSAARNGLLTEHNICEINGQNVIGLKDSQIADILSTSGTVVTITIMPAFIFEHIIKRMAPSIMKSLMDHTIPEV

[2] = test system: syntenin PDZ1‐2; assay: Clonal phage ELISA against PDZ1‐2; assay type: binding; details: clonal ELISA against the baits PDZ1, PDZ2 or PDZ1‐2
Method in brief: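 Syntenin PDZ1‑2 (107–275), PDZ1 (107–199) and PDZ2 (198–275) were expressed in E. coli ER2566 and purified by nickel affinity. Clones came from five rounds of selection of M13 gene‑8 libraries (random C‑terminal heptamers or internal dodecamers) on immobilized PDZ1‑2, with PBS/0.05% Tween 20 washes. Clones binding PDZ1‑2 but not control GST were sequenced, then each was tested by phage ELISA against immobilized PDZ1‑2, PDZ1 and PDZ2.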

[3] = test system: C‐terminus of nectin‐1; assay type: binding; details: bait C‐terminus of nectin‐1
Method in brief: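 Bait was transformed into MaV203 yeast, followed by 100 μg human fetal brain cDNA library in pEXP‑AD502. About 5 × 10^5 transformants were plated on medium lacking Trp/Leu/His with 20 mM 3‑amino‑1,2,4‑triazole, 30 °C, 5 days. Positives were checked on uracil and β‑galactosidase reporters, PCR‑amplified and retested in fresh bait yeast. Multi‑product colonies were discarded. Inserts were sequenced and in‑frame GAL4AD clones kept.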

[4] = test system: nectin‐1; assay type: cell-based; details: freshly plated MCF‐7 cells, fibronectin-coated coverslips, 5 h
[5] = target: T2, full-length syntenin (SPR analyte) (UniProt O00560 1-298); assay: SPR
T2 sequence (looked up): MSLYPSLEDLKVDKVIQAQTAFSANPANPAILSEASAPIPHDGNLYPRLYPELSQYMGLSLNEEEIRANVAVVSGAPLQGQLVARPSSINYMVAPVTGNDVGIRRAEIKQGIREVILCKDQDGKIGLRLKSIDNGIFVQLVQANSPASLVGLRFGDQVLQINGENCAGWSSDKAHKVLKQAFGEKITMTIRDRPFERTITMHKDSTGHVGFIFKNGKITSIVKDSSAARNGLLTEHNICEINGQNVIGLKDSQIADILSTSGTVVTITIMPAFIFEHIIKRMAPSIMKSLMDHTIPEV

[6] = test system: syntenin; assay: Co-immunoprecipitation of endogenous nectin-1 and syntenin in MCF‐7 cells; assay type: cell-based; details: IP with nectin‐1 specific antibody, immunoblot with anti‐syntenin antibody

For “Biot‐RMRKKDEGSYDLGERKPSSAAYQKAPTKEFpYA‐COOH”, the “binding to syntenin by SPR (in words)” value [1] was “nonbinding”.

For SHWTIDI, the “binding in clonal phage ELISA (in words)” value [2] was “both PDZ domains are necessary for binding to this peptide”.

With YYWAATGENVYS the “binding in clonal phage ELISA (in words)” value [2] was “loss of binding in phage ELISAs”.

B1: syntenin: small adaptor protein with PDZ1-2 tandem (protein)
chain: MSLYPSLEDLKVDKVIQAQTAFSANPANPAILSEASAPIPHDGNLYPRLYPELSQYMGLSLNEEEIRANVAVVSGAPLQGQLVARPSSINYMVAPVTGNDVGIRRAEIKQGIREVILCKDQDGKIGLRLKSIDNGIFVQLVQANSPASLVGLRFGDQVLQINGENCAGWSSDKAHKVLKQAFGEKITMTIRDRPFERTITMHKDSTGHVGFIFKNGKITSIVKDSSAARNGLLTEHNICEINGQNVIGLKDSQIADILSTSGTVVTITIMPAFIFEHIIKRMAPSIMKSLMDHTIPEV
modifications: left off: GAL4AD, end not stated, kept
For B1, the “Y2H preference (in words)” value [3] was “preferred nectin‐1 binder; also recorded: favored ligand of the C‐terminus of nectin‐1” and the “colocalization (in words)” value [4] was “colocalizes with nectin‐1 at the sites of cell–cell contacts”.

B2: N-terminal biotinylated nectin-1 C-terminal peptide (peptide)
peptide: Biotin-AENMVSQNDGSFISKKEWYV-OH
SMILES: CC[C@H](C)[C@H](NC(=O)[C@H](Cc1ccccc1)NC(=O)[C@H](CO)NC(=O)CNC(=O)[C@H](CC(=O)O)NC(=O)[C@H](CC(N)=O)NC(=O)[C@H](CCC(N)=O)NC(=O)[C@H](CO)NC(=O)[C@@H](NC(=O)[C@H](CCSC)NC(=O)[C@H](CC(N)=O)NC(=O)[C@H](CCC(=O)O)NC(=O)[C@H](C)NC(=O)CCCC[C@@H]1SC[C@@H]2NC(=O)N[C@@H]21)C(C)C)C(=O)N[C@@H](CO)C(=O)N[C@@H](CCCCN)C(=O)N[C@@H](CCCCN)C(=O)N[C@@H](CCC(=O)O)C(=O)N[C@@H](Cc1c[nH]c2ccccc12)C(=O)N[C@@H](Cc1ccc(O)cc1)C(=O)N[C@H](C(=O)O)C(C)C
Molecule B2 has a Kd [5] of 14 µM.

B3: nectin‐1: cell adhesion protein PVRL1, also called nectin-1 (protein)
chain: QVVQVNDSMYGFIGTDVVLHCSFANPLPSVKITQVTWQKSTNGSKQNVAIYNPSMGVSVLAPYRERVEFLRPSFTDGTIRLSRLELEDEGVYICEFATFPTGNRESQLNLTVMAKPTNWIEGTQAVLRAKKGQDDKVLVATCTSANGKPPSVVSWETRLKGEAEYQEIRNPNGTVTVISRYRLVPSREAHQQSLACIVNYHMDRFKESLTLNVQYEPEVTIEGFDGNWYLQRMDVKLTCKADANPPATEYHWTTLNGSLPKGVEAQNRTLFFKGPINYSLAGTYICEATNPIGTRSGQVEVNITEFPYTPSPPEHGRRAGPVPTAIIGGVAGSILLVLIVVGGIVVALRRRRHTFKGDYSTKKHVYGNGYSKAGIPQHHPPMAQNLQYPDDSDDEKKAGPLGGSSYEEEEEEEEGGGGGERKVGGPHPKYDEDAKRPYFTVDEAEARQDGYGDRTLGYQYDPEQLDLAENMVSQNDGSFISKKEWYV
In the case of B3, the “co-IP of endogenous proteins (in words)” value [6] is reported as “confirmed an interaction between the endogenous proteins”.
